Measured values from ChEMBL document CHEMBL1629608, “Variations in amino acid composition of antisense peptide-phosphorodiamidate morpholino oligomer affect potency against Escherichia coli in vitro and in vivo” (Antimicrob Agents Chemother, 2009).
Values after ≈ are worked out from the molar mass of the structure shown. Active and inactive are the calls of the source. The rule behind the calls is not given here.

How the values were obtained:
Escherichia coli [1] = test: Antibacterial activity against Escherichia coli K-12 W3110 infected in mouse assessed as increase of mouse survival at 30 ug, ip administered 15 mins and 12 hrs postinfection; assay type: functional, organism-based; conditions: K-12 substr. W3110
Summary of the method: (§1)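 Mice in groups of 3–7 were infected intraperitoneally with E. coli W3110 from an LB culture. They were treated ip at 15 min and 12 h postinfection with 10, 30, 100 or 300 μg per dose; 300 μg is noted as ~15 mg/kg. Controls were water or scrambled-sequence PPMO. Survival was followed to 48 h and analysed by the Kaplan-Meier method.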

Escherichia coli [2] = test: Antibacterial activity against Escherichia coli K-12 W3110 by microdilution method; assay type: functional; conditions: K-12 substr. W3110
Escherichia coli [3] = test: Antibacterial activity against Escherichia coli K-12 W3110 infected in mouse assessed as reduction of bacterial level in blood at 30 ug, ip administered 15 mins and 12 hrs postinfection measured after 2 hrs post dose relative to control; assay type: functional, K-12 substr. W3110; set-up: scale not given: the % may be the effect or the level left
Summary of the method: (§2)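 Mice in groups of 3–7 were infected intraperitoneally with E. coli W3110 from an LB culture. They were dosed ip with 10–300 μg per dose at 15 min and 12 h postinfection. Controls were water or scrambled-sequence PPMO. Blood was taken at 2, 6, 12, 24 and 48 h, diluted and plated on LB for CFU/ml. Log CFU was compared by one-way ANOVA with Tukey-Kramer; mean ± SD.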

Escherichia coli [4] = test: Antibacterial activity against Escherichia coli K-12 W3110 infected in mouse assessed as increase of mouse survival at 100 ug, ip administered 15 mins and 12 hrs postinfection; assay type: functional, organism-based; conditions: K-12 substr. W3110; summary of the method: as §1
Escherichia coli [5] = test: Antibacterial activity against Escherichia coli K-12 W3110 infected in mouse assessed as increase of mouse survival at 300 ug, ip administered 15 mins and 12 hrs postinfection; assay type: functional, organism-based; conditions: K-12 substr. W3110; summary of the method: as §1
Escherichia coli [6] = test: Antibacterial activity against Escherichia coli K-12 W3110 infected in mouse assessed as increase of mouse survival at 10 ug, ip administered 15 mins and 12 hrs postinfection; assay type: functional, organism-based; conditions: K-12 substr. W3110; summary of the method: as §1
Escherichia coli [7] = test: Antibacterial activity against Escherichia coli K-12 W3110 infected in mouse assessed as reduction of bacterial level in blood at 100 to 300 ug, ip administered 15 mins and 12 hrs postinfection; assay type: functional, K-12 substr. W3110; summary of the method: as §2
Escherichia coli [8] = test: Antibacterial activity against Escherichia coli K-12 W3110 infected in mouse assessed as reduction of bacterial level in blood at 30 to 300 ug, ip administered 15 mins and 12 hrs postinfection measured after 2 hrs post dose relative to control; assay type: functional, organism-based; conditions: K-12 substr. W3110; summary of the method: as §2
Escherichia coli [9] = test: Antibacterial activity against Escherichia coli K-12 W3110 infected in mouse assessed as reduction of bacterial level in blood at 100 to 300 ug, ip administered 15 mins and 12 hrs postinfection relative to control; assay type: functional, K-12 substr. W3110
Summary of the method: (§3)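 E. coli K-12 W3110 was grown in LB broth for the inoculum and injected intraperitoneally into groups of 3–7 mice. Conjugates were given ip at 15 min and 12 h postinfection (10–300 μg per dose), with water or scrambled-sequence conjugate as controls. Blood drawn at 2, 6, 12, 24 and 48 h was diluted and plated on LB for CFU counts. Survival was followed by Kaplan-Meier, and log CFU was compared by ANOVA with Tukey-Kramer.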

[10] = Toxicity in Escherichia coli K-12 W3110 infected ip dosed mouse; assay type: organism-based; conditions: in vivo; summary of the method: as §3
Rattus norvegicus = test: Toxicity in rat at 150 mg/kg, ip; conditions: in vivo

Cc1cn([C@H]2CN(P(=O)(OC[C@@H]3CN(P(=O)(OC[C@@H]4CN(P(=O)(OC[C@@H]5CN(P(=O)(OC[C@@H]6CN(P(=O)(OC[C@@H]7CN(P(=O)(OC[C@@H]8CN(P(=O)(OC[C@@H]9CN(P(=O)(OC[C@@H]%10CNC[C@H](n%11cnc%12c(=O)[nH]c(N)nc%12%11)O%10)N(C)C)C[C@H](n%10cc(C)c(=O)[nH]c%10=O)O9)N(C)C)C[C@H](n9cnc%10c(=O)[nH]c(N)nc%109)O8)N(C)C)C[C@H](n8cnc9c(N)ncnc98)O7)N(C)C)C[C@H](n7cc(C)c(=O)[nH]c7=O)O6)N(C)C)C[C@H](n6cnc7c(N)ncnc76)O5)N(C)C)C[C@H](n5cnc6c(=O)[nH]c(N)nc65)O4)N(C)C)C[C@H](n4ccc(N)nc4=O)O3)N(C)C)C[C@@H](COP(=O)(N(C)C)N3C[C@@H](COP(=O)(N(C)C)N4C[C@@H](COP(=O)(N(C)C)N5CCN(C(=O)CCNC(=O)CCCCCNC(=O)[C@H](CCCNC(=N)N)NC(=O)CCCCCNC(=O)[C@H](CCCNC(=N)N)NC(=O)CCCCCNC(=O)[C@H](CCCNC(=N)N)NC(=O)CCCCCNC(=O)[C@H](CCCNC(=N)N)NC(=O)CCCCCNC(=O)[C@H](CCCNC(=N)N)NC(=O)CCCCCNC(=O)[C@@H](N)CCCNC(=N)N)CC5)O[C@@H](n5ccc(N)nc5=O)C4)O[C@@H](n4cc(C)c(=O)[nH]c4=O)C3)O2)c(=O)[nH]c1=O (stereo partly drawn)
Activity (Escherichia coli [1]): inactive
MIC (Escherichia coli [2]): 1.25 µM (≈ 6.84 µg/mL)
Activity (Escherichia coli [3]): 88%
Activity (Escherichia coli [4]): Active
Activity (Escherichia coli [5]): inactive
Activity (Escherichia coli [6]): inactive
log10cfu (Escherichia coli [7]): 3
Activity (Escherichia coli [8]): Active

CC1(C)S[C@@H]2[C@H](NC(=O)[C@H](N)c3ccccc3)C(=O)N2[C@H]1C(=O)O [AMPICILLIN]
Activity (Escherichia coli [1]): inactive
Activity (Escherichia coli [3]; K-12 substr. W3110): inactive
log10cfu (Escherichia coli [9]): 3

Cc1cn([C@H]2CNC[C@@H](COP(=O)(N(C)C)N3C[C@@H](COP(=O)(N(C)C)N4C[C@@H](COP(=O)(N(C)C)N5C[C@@H](COP(=O)(N(C)C)N6C[C@@H](COP(=O)(N(C)C)N7C[C@@H](COP(=O)(N(C)C)N8C[C@@H](COP(=O)(N(C)C)N9C[C@@H](COP(=O)(N(C)C)N%10C[C@@H](COP(=O)(N(C)C)N%11C[C@@H](COP(=O)(N(C)C)N%12C[C@@H](COP(=O)(N(C)C)N%13CCN(C(=O)CCNC(=O)CCCCCNC(=O)[C@H](CCCNC(=N)N)NC(=O)[C@H](Cc%14ccccc%14)NC(=O)[C@H](CCCNC(=N)N)NC(=O)[C@H](CCCNC(=N)N)NC(=O)NC(=O)[C@H](Cc%14ccccc%14)NC(=O)[C@H](CCCNC(=N)N)NC(=O)[C@H](CCCNC(=N)N)NC(=O)NC(=O)[C@H](Cc%14ccccc%14)NC(=O)[C@H](CCCNC(=N)N)NC(=O)[C@H](CCCNC(=N)N)NC(=O)NC(=O)[C@H](Cc%14ccccc%14)NC(=O)[C@@H](N)CCCNC(=N)N)CC%13)O[C@@H](n%13cc(C)c(=O)[nH]c%13=O)C%12)O[C@@H](n%12ccc(N)nc%12=O)C%11)O[C@@H](n%11cc(C)c(=O)[nH]c%11=O)C%10)O[C@@H](n%10ccc(N)nc%10=O)C9)O[C@@H](n9cnc%10c(N)ncnc%109)C8)O[C@@H](n8cnc9c(=O)[nH]c(N)nc98)C7)O[C@@H](n7cnc8c(N)ncnc87)C6)O[C@@H](n6cc(C)c(=O)[nH]c6=O)C5)O[C@@H](n5cnc6c(=O)[nH]c(N)nc65)C4)O[C@@H](n4cnc5c(=O)[nH]c(N)nc54)C3)O2)c(=O)[nH]c1=O (stereo partly drawn)
LD50 [10]: 210 mg/kg
Activity (Rattus norvegicus): Toxic
